From ChEMBL document CHEMBL1127689, “Novel 4-(aryloxy)tetrahydropyridine analogs of MPTP as monoamine oxidase A and B substrates” (J Med Chem, 1994)

B1: Amine oxidase [flavin-containing] B (Bos taurus) (protein)
chain: MSSKCDVVVVGGGISGMAAAKLLHDSGLNVIVLEARDRVGGRTYTLRNQKVKYVDLGGSYVGPTQNHILRLSKELGLETYKVNEVERLIHHTKGKSYPFRGSFPSVWNPITYLDHNNLWRTMDDMGREIPSDAPWKAPLAEQWDLMTMKELLDKICWTESSKQLAILFVNLCVTAEIHEVSALWFLWYVKQCGGTTRIFSTSNGGQERKFVGGSGQVSERIMDLLGDRVKLERPVIHIDQTGENVLVETLNHELYEAKYVISAVPPVLGMKIHFNPPLPMMRNQLITRVPLGSVIKSIVYYKEPFWRNMDYCGSMIIEGEEAPVAYALDDTKPDGSYPAIIGFILAHKARKLARLTKEERLKKLCDLYAKVLGSQEALHPVHYEEKNWCEEQYSGGCYTSYFPPGIMTQYGRVLRQPVGRIYFAGTETATHWSGYMEGAVEAGERAAREILHAMGKIPEDEIWLPEPESVDVPAKPITTTFLQRHLPSVPGLLKLIGLTTIFSATALGFLAHKRGLLVRI
B2: Amine oxidase [flavin-containing] A (Homo sapiens) (protein)
chain: MENQEKASIAGHMFDVVVIGGGISGLSAAKLLTEYGVSVLVLEARDRVGGRTYTIRNEHVDYVDVGGAYVGPTQNRILRLSKELGIETYKVNVSERLVQYVKGKTYPFRGAFPPVWNPIAYLDYNNLWRTIDNMGKEIPTDAPWEAQHADKWDKMTMKELIDKICWTKTARRFAYLFVNINVTSEPHEVSALWFLWYVKQCGGTTRIFSVTNGGQERKFVGGSGQVSERIMDLLGDQVKLNHPVTHVDQSSDNIIIETLNHEHYECKYVINAIPPTLTAKIHFRPELPAERNQLIQRLPMGAVIKCMMYYKEAFWKKKDYCGCMIIEDEDAPISITLDDTKPDGSLPAIMGFILARKADRLAKLHKEIRKKKICELYAKVLGSQEALHPVHYEEKNWCEEQYSGGCYTAYFPPGIMTQYGRVIRQPVGRIFFAGTETATKWSGYMEGAVEAGERAAREVLNGLGKVTEKDIWVQEPESKDVPAVEITHTFWERNLPSVSGLLKIIGFSTSVTALGFVLYKYKLLPRS

How the values were obtained:
[1] = substrate: CCCCc1ccc(OC2=CCN(C)CC2)cc1; test: (§1) Oxidation by bovine mono-amine oxidase B MAO-B; parameters: species or system Bos taurus
In short: (§2)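 Bovine liver mitochondrial MAO-B, partially purified, at 0.087 μM. Four substrate concentrations were used, from 500–62.5 μM solutions in 100 mM sodium phosphate, pH 7.4. Each was equilibrated 1 min at 37 °C before enzyme was added. Amino enone formation was read at 324 nm every 3 s for 2 min, in duplicate. Km and TN came from Lineweaver-Burk double-reciprocal plots of initial rates.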

[2] = substrate: CN1CC=C(Cc2ccc3ccccc3c2)CC1; test: as §1; parameters: species or system Bos taurus; in short: as §2
[3] = substrate: CN1CC=C(Oc2ccc(-c3ccccc3)cc2)CC1; test: as §1; parameters: species or system Bos taurus; in short: as §2
[4] = substrate: CN1CC=C(Oc2ccc(C(C)(C)C)cc2)CC1; test: as §1; parameters: species or system Bos taurus; in short: as §2
[5] = substrate: CN1CC=C(Oc2ccc(Cl)cc2Cl)CC1; test: as §1; parameters: species or system Bos taurus; in short: as §2
[6] = substrate: CN1CC=C(Oc2ccc3ccccc3c2)CC1; test: as §1; parameters: species or system Bos taurus; in short: as §2
[7] = substrate: CN1CC=C(Oc2cccc3ccccc23)CC1; test: as §1; parameters: species or system Bos taurus; in short: as §2
[8] = substrate: CN1CC=C(Oc2ccccc2)CC1; test: as §1; parameters: species or system Bos taurus; in short: as §2
[9] = substrate: CCCCc1ccc(OC2=CCN(C)CC2)cc1; test: (§3) Oxidation by human mono-amine oxidase MAO-A
In short: (§4)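 MAO-A preparation was diluted 1:4 in 20 mM phosphate, pH 7.4, with 20% w/v glycerol and used at 0.17 μM. Four substrate concentrations were used, from 500–62.5 μM solutions in 100 mM sodium phosphate, pH 7.4, after 1 min at 37 °C. Initial rates were taken from the 324 nm amino enone absorbance, read every 3 s for 2 min, in duplicate. Km and TN came from double-reciprocal plots.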

[10] = substrate: CN1CC=C(Cc2cc3ccccc3c3ccccc23)CC1; test: as §3; in short: as §4
[11] = substrate: CN1CC=C(Oc2cc3ccccc3c3ccccc23)CC1; test: as §3; in short: as §4
[12] = substrate: CN1CC=C(Oc2ccc(-c3ccccc3)cc2)CC1; test: as §3; in short: as §4
[13] = substrate: CN1CC=C(Oc2ccc(C(C)(C)C)cc2)CC1; test: as §3; in short: as §4
[14] = substrate: CN1CC=C(Oc2ccc(Cl)cc2Cl)CC1; test: as §3; in short: as §4
[15] = substrate: CN1CC=C(Oc2ccc3ccccc3c2)CC1; test: as §3; in short: as §4
[16] = substrate: CN1CC=C(Oc2cccc3ccccc23)CC1; test: as §3; in short: as §4
[17] = substrate: CN1CC=C(Oc2ccccc2)CC1; test: as §3; in short: as §4

| Protein | Km [1] [µM] | Km [2] [µM] | Km [3] [µM] | Km [4] [µM] | Km [5] [µM] | Km [6] [µM] | Km [7] [µM] | Km [8] [µM] | Km [9] [µM] | Km [10] [µM] | Km [11] [µM] | Km [12] [µM] | Km [13] [µM] | Km [14] [µM] | Km [15] [µM] | Km [16] [µM] | Km [17] [µM] |
| --- | --- | --- | --- | --- | --- | --- | --- | --- | --- | --- | --- | --- | --- | --- | --- | --- | --- |
| B1 | 84 | 892 | 284 | 56 | 167 | 274 | 143 | 58 |  |  |  |  |  |  |  |  |  |
| B2 |  |  |  |  |  |  |  |  | 51 | 480 | 278 | 101 | 130 | 29 | 77 | 144 | 55 |
